Measurements from the EternaBench riboswitch data.

Test system: MS2 coat protein
Experiment: apparent Kd, MS2 coat protein; higher = weaker binding; RNA-MaP array; FMN 200 µM where present
Method in brief: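 Two titrations, one without ligand and one with constant ligand, were run with SNAP-549-labelled MS2 coat protein from 0.7 or 1.5 nM, doubling to 3 µM. The targets were designs transcribed by stalled E. coli RNA polymerase on Illumina sequencing-chip clusters, in 100 mM Tris-HCl pH 7.5, 80 mM KCl, 4 mM MgCl2, BSA, DTT, yeast tRNA and Tween-20. The apparent Kd is the median of filtered per-cluster binding-curve fits, with green signal normalised to red-channel RNA signal and control-cluster median Fmax.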

[1] = designed as: OFF switch for flavin mononucleotide, no ligand
[2] = ligand present: flavin mononucleotide, designed as: OFF switch for flavin mononucleotide
[3] = designed as: ON switch for flavin mononucleotide, no ligand
[4] = ligand present: flavin mononucleotide, designed as: ON switch for flavin mononucleotide

Row | Sequence | apparent Kd [1] [nM] | apparent Kd [2] [nM] | apparent Kd [3] [nM] | apparent Kd [4] [nM]
1 | CCCUCAACAUGAGGAUCACCCAUGUAGGAUAUCGCUAUUGUAAUCAUGAAACAUGAUUACAAUAGCGAGAAGGACAUAUGUAAA | 27.4 | 140 |  | 
2 | UUCAGCUCGUCAGGAUAUACGUCACUGCUUCGGCAGUGUGGUAAGAUCACAUGAGGAUCACCCAUGUAGAAGGGACGAGCUGAU | 11.9 | 274 |  | 
3 | GGACGUCACAUAUACAUGAGGAUCACCCAUGUCAAAAGACAUGAGGAUAUGGAUCCUAAUUGGAUCCAGAAGGCAUGGACGUCC |  |  | 832 | 51.9
4 | CAGGUAGACUGAGGAUAUACAUGACUUAGUCUAUCUAGGUCUAAAAUCACAUGAGGAUCACCCAUGUAGAAGGCAGUCUGCCUG | 17.6 | 24.2 |  | 
5 | ACGGAACAUGAGGAUCACCCAUGUAUCUGAGAUAUGGUCUCGCAGGAUAUUCAGAGAAGCCAAUCGGAGAAGGGUGACACCAAA |  |  | 36.6 | 19.6
6 | UGUCGGAGCAGAGGAUAUACAUGAGGAUCACCCAUGUAAUAGGAUGAAGCCUGGAAACAGGCAAUGUAGAAGGCUGCUCCGACA | 57.9 | 670 |  | 
7 | UAUGGUUAAGUCAGGAUAUGCUCGUAGAGGUCUAUGCAGAAGGGACAUGAGGAUCACCCAUGUAAGGUCGUGUU | 39.9 | 66.3 |  | 
8 | GUGCCUUGGGAGAAGGCAGUAUGCAAAGCAUUCUGAGGAUAUUCAUACCGGAAACGGACAUGAGGAUCACCCAUGUGGCACAAA |  |  | 1210 | 64.6
9 | AAACCGCUAGGAUAUACGAAAUAAAACUCUGUACUUGAGGUACAUGAGGAUCACCCAUGUAGAAGGAGCUCGGA | 119 | 229 |  | 
10 | AGGAUAAGAAGAACUAUCCAUUGUACAGAAGGCCAACAUGAGGAUCACCCAUGUAAGAAAAGGAUGGAGGAUAUGUAUAGGGCC |  |  | 37.3 | 19.8
11 | UGAACUAUGUAGAAGGCCCAUAUUUAUAUUUAGGGAGGAUAUACAUGAGGAUCACCCAUGUAUAGAGCAAGUGGACUUGUCAGU | 9.19 | 10.3 |  | 
12 | AAAAAACAUGAGGAUCACCCAUGUCAGGAUAUCCGAAAAAAAAAAAAAAAAAAAAAAAGGAGAAGGGACAAAAA | 100 | 83.8 |  | 
13 | AGAUGCAUGUAGAAGGGAGGAUCACCAGUGUACUCAGGAUAUACAUGUGGUGACAUGAGGAUCACCCAUGUAUGCCAGAAGUUC |  |  | 172 | 116
14 | UCCCUAAGGCGGGCCGACCAUACAUGAGGAUCACCCAUGUCGAGAAGGUGCUCACGGGUGGGUGGCAAGGAUAUCGGGUCGGAU |  |  | 78.8 | 40.5
15 | AAUUAUUUACAGAAGGAGUAAGAUUUUGUAUUACUAGGAUAUGUUAACAUGAGGAUCACCCAUGUGUUUGUUGGUUUUUUAUGU | 16.1 | 14.8 |  | 
16 | AAAACGGCGCGUCCCGCACCAACUACAGAAGGCCAACAUGAGGAUCACCCAUGUACAAACUAGAUGGAGGAUAUGUAGGUUCUA |  |  | 6.76 | 4.63
17 | UUUAAGUGAGGAUAUACGAAUAGUAAGUAAGUAUUACAGACGUAGAAGGCACAUGAGGAUCACCCAUGUAAAUA | 30.1 | 28.2 |  | 
18 | CCAGAGGAGUAGGAUAUAGGCCGCCAUCGGCGCCUAGAAGGGCUCACAUGAGGAUCACCCAUGUGAUGUUAGUU | 17.5 | 20 |  | 
19 | AUAUUACGAGGAUAUCGUUUUUAUCACAUGAGGAUCACCCAUGUAAUUUAUGUUUCGUUUCGAGAAGGCGUAAGUU | 19.8 | 22 |  | 
20 | AUGCUAGUGUGAGGAUAUCAACAUGAGGAUCACCCAUGUUGGAAGUACACGACAUGCGGUACACCUGAGAAGGUACAUUAGCAU | 19.6 | 25.4 |  | 
21 | UAAUUAAGUGUGAGGAUAUGCUGGUCCUUGGAUCAGCAGAAGGCACAUGAGGAUCACCCAUGUAAUUUAUAUAU | 98.2 | 485 |  | 
22 | UCAGGCUUCGAGAAGGACAUGAGGAUCACCCAUGUUAAUAUGUAGCAGCCGUGAGGCUGCAUCAUGUAGGAUAUCGGAGUCUGC | 7.02 | 18.7 |  | 
23 | UAUAUAUAGUAAGGAUAUGUAACUAUUUUAUAAACAGAAGGUACUGACAUGAGGAUCACCCAUGUUUUAGUGUGGGCAUGUAGA | 86.7 | 136 |  | 
24 | GUAGCUAUCGGAGGAUAUUCAUACCGGAAACGGACAUGAGGAUCACCCAUGUGGAGAAAGCCUUGGGAGAAGGCCGAUAGCUAC |  |  | 176 | 17.6
25 | GCCUCACAUGAGGAUCACCCAUGUCAGGAUAUGGACUCGAGGGUCUUGGAAGACUGGGCCAGAAGGGACUAUGG | 57 | 83 |  | 
26 | UUUUAACAUGAGGAUCACCCAUGUGAGGAUAUCGAAAUUUAUAUUUAUAUUAAUUAAACGAGAAGGCACAUUUU | 90.9 | 110 |  | 
27 | UGGUACUAGGGAGGAUAUGGGAAGAUACAUGAGGAUCACCCAUGUUUAAGAAUGCCGAGAGGCAACUAGAAGGCUCUAGUACCU |  |  | 416 | 18.4
28 | AAAUUAAGGAGAGGAUAUUGACAUGAGGAUCACCCAUGUAUUUGGGAGUGUUUACUGAAUUCUUACGAGAAGGCUUACGAAAUU | 308 | 234 |  | 

Row | Sequence | apparent Kd [1] [nM] | apparent Kd [2] [nM] | apparent Kd [3] [nM] | apparent Kd [4] [nM]
29 | GUGACUUAUAGAGGAUAUUGACAUGAGGAUCACCCAUGUAUUUGGGAGUGUUCACUGAAUUCUUACGAGAAGGCUAUAAGACAC | 229 | 224 |  | 
30 | ACCUUGUCAGGAUAUCCUAUUUUUUGUUUUAUAUUUACUAUGGAGAAGGGACAUGAGGAUCACCCAUGUUGGUC | 38.8 | 50.2 |  | 
31 | GGAUCGAAUGUGAGGAUAUGCUGGUCCUUGGAUCAGCAGAAGGCACAUGAGGAUCACCCAUGUCCAAGCGGUCC | 212 | 559 |  | 
32 | AGUCGGAGCAGAGGAUAUAUACAUGAGGAUCACCCAUGUGACUGACUACGCUAGAAAUAGCAUGUAUAGAAGGCUGCUCCGACA | 388 | 946 |  | 
33 | AUCAGCUCGUGAGGAUAUACAUCACUGCUUCGGCAGUGUGGUAAGGUCACAUGAGGAUCACCCAUGUAGAAGGCACGAGCUGAU | 13.1 | 279 |  | 
34 | CGGUGACUGGUGAGGAUAUCGUGUUCGAAAGAACGUGAGAAGGCACAUGAGGAUCACCCAUGUGAUCCUCAUCG | 26.1 | 163 |  | 
35 | GGAUGCAAGGAGAAGGGCUACUGGUUGAAACCUGCGGCCUCUGGAACAUGAGGAUCACCCAUGUAGCAGGAUAUCCUUACGUGA | 233 | 32.8 |  | 
36 | UAAGUACAUGAGGAUCACCCAUGUUGGAAUAGAGCAGGAUAUGUGCAGAGGGAAAUAAAAACAGAAGGGCUAAGAA |  |  | 45.3 | 28.6
37 | ACAAAUGGAGGAUAUACAUGAGGAUCACCCAUGUAUAUCCUACAUAUGUGAUAAUAAUGUAGAAGGCCAUUUGA | 11.6 | 11.4 |  | 
38 | CCCGGGUUUGUGAGGAUAUGCCCGGGUAAACCCGGGUAGAAGGCACAUGAGGAUCACCCAUGUAAGGGCCCGGG | 16.7 | 17 |  | 
39 | UUAAAUCAUGUAGGAUAUGCAUGGCGAAGCUACGCAGAAGGACAUGAGGAUCACCCAUGUUCUGGCUACCGGAUACGGUGGCAA | 20.6 | 83.6 |  | 
40 | CUUUUGUGAGGAUAUUCGUAGUAAAUAAAUAAAAUUAUUACGGAGAAGGCACAUGAGGAUCACCCAUGUUCCUU | 17.1 | 50.3 |  | 
41 | CAGUAAUUCGAAGGAUAUGGUUACAUGAGGAUCACCCAUGUAUUUUUUGUGAUCUUAAAAUUGAUCCAGAAGGUCGAAUUACUG | 177 | 373 |  | 
42 | UAUAUUUAUGUAGGAUAUGGUAUACAAAGUAUACCAGAAGGACAUGAGGAUCACCCAUGUAUGAAAUUCCAUAAUUGCCGUGUA | 16.1 | 16.4 |  | 
43 | GGAGCUCCCAUUAACAUGAGGAUCACCCAUGUCAAAAGACAUGAGGAUAUGGUACCUAAUUGGUACCAGAAGGCAUGGAGCUCC |  |  | 1180 | 107
44 | ACCCAACAUGAGGAUCACCCAUGUCAGGAUAUCCAUCUAUACUCGAAAGAGUAUAGAUGGAGAAGGGACAGAGG | 94.8 | 92.9 |  | 
45 | CCGGAAUUACAGGAUAUAGGAGUCGAUAGACACCUAGAAGGGUAGACAUGAGGAUCACCCAUGUGUCCUACCGG | 273 | 182 |  | 
46 | UGCUACGUUUCGUAGCAGUGUCAUCGAGAAGGCCCUGACAUGAGGAUCACCCAUGUUGUUACAUGGGAGGAUAUCGAUGAUACA |  |  |  | 5.16
47 | UUUACAUACAUGAGGAUCACCCAUGUGUUCACCCAUGUAAAUCAGGAUAUAUAUAUAUAGAAUGUAUAGAAGGGAUAAUUUUUU | 97.5 | 99.7 |  | 
48 | GGUAGACAAAGUCUACCAAUACGAACAUGAGGAUCACCCAUGUAGGAUAUGCUACUCAAAGAGUAGCAGAAGGACAUGUGUCUU | 29.5 | 160 |  | 
49 | GAAUAUUCGUUGUACAUGAGGAUCACCCAUGUGACUUGACAUGAGGAUAUGGAUUCUAAUUGGAUCCAGAAGGCAUGAAUAUUC |  |  | 122 | 31.5
50 | UUCAAGUUGCGAGGAUAUCGUGUUAACAUGAGGAUCACCCAUGUAAAGGUAUAUUAAAUUAUCUUCGAGAAGGCGCUUAAUGUA |  |  | 22.6 | 20.3
51 | AAGUCUGGAUGAGGAUAUCAGCUGUAACUGACGUCGACAUGAGGAUCACCCAUGUUGCUAUAGGGUGAGAAGGCAUUUGGGCAA |  |  | 106 | 28.6
52 | UGGUUGUGAGGAUAUACGUUUUUUAACUUUUGUUUUAUAUUGUAGAAGGCACAUGAGGAUCACCCAUGUUACGU | 22.9 | 30.8 |  | 
53 | CUGAGUAGUCAGGAUAUGUGGUACAAAAGUACUGCAGAAGGGAUUACAUGAGGAUCACCCAUGUUUACUUCAUG | 47.4 | 242 |  | 
54 | CCUCUACAUGAGGAUCACCCAUGUGAGGAUAUCAAAGCCAGAGCGGAUCUCCGGCCCAUGAGAAGGUGCAUGGA | 19.8 | 70.8 |  | 
55 | ACAUGAGGAUCACCCAUGUAGAGUGGAGAAGGUAGAUACUUGUGACUCUCCCAUGUACAUAGGACUGAGGAUAUUCUAAUAAUU |  |  | 65.7 | 47.5
